# Experimental data as given in ChEMBL document CHEMBL4732199, “Potent and orally bioavailable CDK8 inhibitors: Design, synthesis, structure-activity relationship analysis and biological evaluation” (Eur J Med Chem, 2021).
# Active and inactive are the calls of the source. No cut-off for these calls is given here.
# How the values were obtained:
# [1] = AUC in BALB/c mouse at 2 mg/kg, iv measured up to 24 hrs by LC-MS/MS analysis; details: in vivo
# [2] = Inhibition of CYP4501A in human liver microsomes using ethoxyresorufin O-deethylation as substrate by LC-MS/MS analysis
# [3] = Toxicity in BALB/c mouse assessed as increase in body weight at 70 mg/kg, po administered once daily for 7 days and measured on day 15 relative to control; assay type: organism-based; details: in vivo, 168 h, time 7 day
# [4] = target: CDK6/cyclin D3 (Homo sapiens) (UniProt P30281+Q00534); test: Inhibition of CDK6/cyclin-D3 (unknown origin) at 1 uM; assay type: protein-complex assay
# How it was run: (§1)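 Residual activity of each kinase with compound at 1 µM, measured in a contracted radioisotope-based kinase profiling assay and expressed as % kinase activity remaining.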
# [5] = target: Cyclin-dependent kinase 14/Cyclin-Y (Homo sapiens) (UniProt O94921+Q8ND76); test: Inhibition of CDK14/Cyclin Y (unknown origin) at 1 uM; assay type: protein-complex assay
# How it was run: as §1
# [6] = Clearance in BALB/c mouse at 2 mg/kg, iv measured up to 24 hrs by LC-MS/MS analysis; details: in vivo
# [7] = target: CDK7/Cyclin H/MNAT1 (Homo sapiens) (UniProt P51946+P50613+P51948); test: Inhibition of CDK7/cyclin H/MNAT1 (unknown origin) at 1 uM; assay type: protein-complex assay
# How it was run: as §1
# [8] = target: Cyclin-dependent kinase 5/CDK5 activator 1 (Homo sapiens) (UniProt Q00535+Q15078); test: Inhibition of CDK5/p25 (unknown origin) at 1 uM; assay type: protein-complex assay
# Sequence of Cyclin-dependent kinase 5/CDK5 activator 1 (Homo sapiens) (Q00535 whole entry): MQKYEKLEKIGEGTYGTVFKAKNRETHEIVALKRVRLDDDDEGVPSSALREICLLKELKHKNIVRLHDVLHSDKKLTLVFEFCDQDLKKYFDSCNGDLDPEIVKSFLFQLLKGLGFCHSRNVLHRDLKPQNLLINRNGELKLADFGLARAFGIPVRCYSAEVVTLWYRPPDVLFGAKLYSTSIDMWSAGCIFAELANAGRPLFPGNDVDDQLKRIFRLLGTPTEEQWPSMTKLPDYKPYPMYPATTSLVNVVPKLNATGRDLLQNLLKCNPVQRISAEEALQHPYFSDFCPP
# Sequence of Cyclin-dependent kinase 5/CDK5 activator 1 (Homo sapiens) (Q15078 99-307 partner limits assumed): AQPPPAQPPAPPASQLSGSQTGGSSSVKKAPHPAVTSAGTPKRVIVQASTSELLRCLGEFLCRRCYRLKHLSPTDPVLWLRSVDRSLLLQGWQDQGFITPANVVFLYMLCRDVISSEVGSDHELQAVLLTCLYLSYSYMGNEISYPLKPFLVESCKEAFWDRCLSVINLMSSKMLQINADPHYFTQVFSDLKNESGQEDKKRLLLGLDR
# How it was run: as §1
# [9] = Half life in BALB/c mouse at 10 mg/kg, po measured up to 24 hrs by LC-MS/MS analysis; details: in vivo
# [10] = AUC in BALB/c mouse at 10 mg/kg, po measured up to 24 hrs by LC-MS/MS analysis; details: in vivo
# [11] = target: CDK2/Cyclin A2 (Homo sapiens) (UniProt P24941+P20248); test: Inhibition of CDK2/cyclin-A (unknown origin) at 1 uM; assay type: protein-complex assay
# How it was run: as §1
# [12] = Volume of distribution at steady state in BALB/c mouse at 2 mg/kg, iv measured up to 24 hrs by LC-MS/MS analysis; details: in vivo, read-out: Vdss
# [13] = target: Cyclin-dependent kinase 1/cyclin B1 (Homo sapiens, UniProt P06493); test: Inhibition of CDK1/cyclin-B (unknown origin); assay type: protein-complex assay
# Sequence of Cyclin-dependent kinase 1/cyclin B1 (P06493 whole entry): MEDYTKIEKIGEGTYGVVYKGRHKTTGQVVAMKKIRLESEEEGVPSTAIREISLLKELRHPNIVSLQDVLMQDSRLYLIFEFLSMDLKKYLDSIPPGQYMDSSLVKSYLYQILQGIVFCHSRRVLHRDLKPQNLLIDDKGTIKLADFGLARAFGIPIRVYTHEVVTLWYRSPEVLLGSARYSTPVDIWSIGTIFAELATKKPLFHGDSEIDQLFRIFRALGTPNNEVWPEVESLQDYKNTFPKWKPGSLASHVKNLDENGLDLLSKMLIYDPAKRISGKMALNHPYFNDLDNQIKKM
# Sequence of Cyclin-dependent kinase 1/cyclin B1 (P14635 whole entry, further chain): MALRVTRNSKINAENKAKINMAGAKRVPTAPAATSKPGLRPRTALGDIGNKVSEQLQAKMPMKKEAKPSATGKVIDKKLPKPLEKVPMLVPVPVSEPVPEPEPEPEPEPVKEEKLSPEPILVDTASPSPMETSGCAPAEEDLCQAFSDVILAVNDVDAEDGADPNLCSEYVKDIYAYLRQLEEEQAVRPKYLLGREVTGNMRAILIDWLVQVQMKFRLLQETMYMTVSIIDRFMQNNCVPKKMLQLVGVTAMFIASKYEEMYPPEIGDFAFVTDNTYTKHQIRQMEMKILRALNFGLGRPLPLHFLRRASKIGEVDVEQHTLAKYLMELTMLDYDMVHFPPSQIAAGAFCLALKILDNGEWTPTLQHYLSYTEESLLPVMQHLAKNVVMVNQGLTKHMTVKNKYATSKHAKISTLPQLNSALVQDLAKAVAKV
# How it was run: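 IC50 measured in a contracted radiometric kinase assay with ATP at the experimentally determined Km(ATP) of each kinase. Apparent Ki was derived by Cheng-Prusoff: Ki = IC50/(1+[ATP]/Km(ATP)).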
# [14] = tested on: Glycogen synthase kinase-3 beta (Homo sapiens), P49841 [UNDEFINED MUTATION]; test: Inhibition of human GSKbeta H350L mutant (2 to 3nd residues) at 1 uM using YRRAAVPPSPSLSRHSSPHQS(p) EDEEE as substrate incubated for 40 mins in presence of [gamma-33P]-ATP by scintillation counting method relative to control
# Sequence of Glycogen synthase kinase-3 beta (Homo sapiens), P49841 [UNDEFINED MUTATION] (P49841 whole entry, looked up, stated change not applied): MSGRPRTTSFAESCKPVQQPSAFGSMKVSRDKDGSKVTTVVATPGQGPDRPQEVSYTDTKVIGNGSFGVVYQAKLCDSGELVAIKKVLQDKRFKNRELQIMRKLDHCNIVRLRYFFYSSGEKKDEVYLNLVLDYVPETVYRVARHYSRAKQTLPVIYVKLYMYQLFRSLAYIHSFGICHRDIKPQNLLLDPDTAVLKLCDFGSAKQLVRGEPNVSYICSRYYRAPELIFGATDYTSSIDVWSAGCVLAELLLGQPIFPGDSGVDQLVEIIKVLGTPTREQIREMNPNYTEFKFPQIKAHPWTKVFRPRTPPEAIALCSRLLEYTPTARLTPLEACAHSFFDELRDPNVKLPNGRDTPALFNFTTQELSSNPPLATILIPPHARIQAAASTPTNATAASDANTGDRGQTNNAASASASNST
# How it was run: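 Single-point screen of residual kinase activity (%) at 1 µM compound. Run as a contract radiometric [γ-33P]-ATP kinase assay, either the KinaseProfiler service or the HotSpot assay. ATP was set at the experimentally determined Km(ATP) of each kinase.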
smiles,measurement,setting,value
O=C1NCCC12CCN(c1c(Cl)cncc1-c1cc3ccccc3o1)CC2,AUC at 24 h,[1],1.39 µM·h
same,IC50,[2],7.7 µM
same,Activity,[3],12%
same,inhibition,[4],inactive
same,inhibition,[5],inactive
same,clearance,[6],63 mL/min/kg
same,inhibition,[7],inactive
same,inhibition,[8],inactive
same,half-life,[9],66.6 min
same,AUC at 24 h,[10],2.3 µM·h
same,inhibition,[11],inactive
same,Vd,[12],1.99 L/kg
same,Ki,[13],1890 nM
same,inhibition,[14],> 50%
